Compounds with a hit are over-represented: about 2% of the library has one in this group of screens.
EBNA-1 inh – blocks EBNA-1 binding to DNA; EBNA-1 DNA binding, fluorescence polarization; 300,000 tested, 0.34% active; inhibition, % at 14.8 µM; in the data active means inhibition above about 28%
ZTA counter – blocks Epstein-Barr virus ZTA, an EBNA-1 counter-screen. 320,000 tested, 0.15% active. inhibition, % at 11 µM. AID 2234. P03206. ZTA-DNA binding, fluorescence polarization; in the data active means inhibition above about 33%
Target sequence (P03206 whole entry, looked up): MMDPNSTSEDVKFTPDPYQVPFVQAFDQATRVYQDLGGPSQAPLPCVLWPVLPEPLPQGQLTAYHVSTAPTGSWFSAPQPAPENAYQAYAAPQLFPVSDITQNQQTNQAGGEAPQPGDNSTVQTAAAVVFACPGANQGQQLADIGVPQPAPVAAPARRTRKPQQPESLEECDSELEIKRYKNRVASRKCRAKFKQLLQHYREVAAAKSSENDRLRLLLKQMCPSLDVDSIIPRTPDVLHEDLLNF
HCV NS3 hel inh – blocks Hepatitis C virus NS3 helicase unwinding; NS3 helicase DNA unwinding, Cy5 molecular beacon fluorescence; inhibition, % at 10.9 µM; 290,000 tested, 0.56% active;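 active means inhibition above the mean of all tested compounds plus 3 SD, set per campaign, cut at about 35% in these data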;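 further: 0% = DMSO wells and 100% = thioflavine S control wells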
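Material: hepatitis C virus NS3 helicase domain fragment enzyme; measured by: Cy5 fluorescence, 0 and 60 min reads; control set: DMSO and thioflavine S; incubation: 60 min unwinding reaction at 25 °C after ATP addition; read-out basis: % inhibition from 60/0 min fluorescence ratio, DMSO 0%, thioflavine S 100%; repeats: singlicate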
FID counter – fluorescent intercalator displacement, NS3 helicase counter-screen; DNA fluorescent intercalator displacement, fluorescence; inhibition, % at 7.9 µM; 290,000 tested, 0.17% active; in the data active means inhibition above about 37%;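 further: 0% = vehicle and 100% = reference compound; higher means more ethidium bromide displaced from hairpin DNA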
GPR7 antag – antagonists of human GPR7 (neuropeptides B/W receptor 1) | P48145 | GPR7-expressing cells, fluorescence antagonist assay | inhibition, % at 4.4 µM | 290,000 tested, 1.1% active; in the data active means inhibition above about 16%, passing the limit was not always enough;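 further: cells stimulated with the agonist NPW; 0% = agonist with vehicle and 100% = vehicle without agonist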
Target sequence (P48145 whole entry, looked up): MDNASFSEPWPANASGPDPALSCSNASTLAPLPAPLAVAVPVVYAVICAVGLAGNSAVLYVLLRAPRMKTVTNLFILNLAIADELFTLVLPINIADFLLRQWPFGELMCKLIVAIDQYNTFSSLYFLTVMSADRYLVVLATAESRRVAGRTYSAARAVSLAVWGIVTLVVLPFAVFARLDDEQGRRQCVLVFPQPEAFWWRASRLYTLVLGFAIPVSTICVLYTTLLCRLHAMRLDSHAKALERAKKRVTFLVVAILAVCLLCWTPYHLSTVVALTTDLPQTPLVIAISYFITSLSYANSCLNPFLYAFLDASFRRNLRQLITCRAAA
Active calls of the source: *; x = no result given; + = active, no number.

SMILES	EBNA-1 inh	ZTA counter	HCV NS3 hel inh	FID counter	GPR7 antag
Cc1ccc(C(=O)NC(=S)Nc2ccc(-c3ccc(CO)o3)cc2)cc1	12	-3	15	-13	-5
COc1cccc(NC(=O)COC(=O)/C=C/c2ccc(Cl)cc2Cl)c1	39*	9	-4	-7	-7
CC(C)Cc1cc(C(=O)N2CCCC(CO)(Cc3ccc(F)cc3)C2)no1 (stereo unspecified)	-7	-6	11	-43	18
CN(C)C=Nc1ccc2nc3c(cc2c1)[nH]c1ccccc13	7	-17	-4	23	2
CC1(C)C2CCC1(CS(=O)(=O)Nc1ccc(S(=O)(=O)N3CCCC3)cc1)C(=O)C2 (stereo unspecified)	7	-6	7	-23	19*
COCCCN(C(=O)C1CCC1)c1c(N)n(Cc2ccccc2)c(=O)[nH]c1=O	x	-1	x	x	x
CC(=O)c1ccc(NC(=O)COC(=O)c2c3c(nc4ccccc24)/C(=C\c2cccs2)CCC3)cc1	44*	18	6	-6	-12
CCC1CCCCN1S(=O)(=O)c1ccc(C(=O)N(CCCN(C)C)c2nc3cc4c(cc3s2)OCO4)cc1 (stereo unspecified)	3	6	-39	39*	18
CCNc1ccccc(-c2ccc3ccccc3n2)c1=O	-1	-1	24	-12	-4
CC(C(=O)Nc1cccnc1)c1ccc([N+](=O)[O-])cc1 (stereo unspecified)	2	-11	3	2	1
COC(=O)c1cc(C)nc2c1C(=O)C(=O)C=C2N1CCOCC1	-1	57*	-3	0	-25
C#CCOCCOCCOCCNc1nc(N2CCN(C(=O)C(Cc3ccc(O)cc3)n3cc(C(N)C(C)CC)nn3)CC2)nc(N2CCN(C(=O)C(Cc3ccc(O)cc3)n3cc(C(N)C(C)CC)nn3)CC2)n1 (stereo unspecified)	1	6	-77	40*	0
CC(NCC(O)c1ccc([N+](=O)[O-])cc1)C12CC3CC(CC(C3)C1)C2 (stereo unspecified)	-4	4	-25	38*	14
O=C(Nc1ccc(N2CCOCC2)c2nonc12)C1CCCC1	17	8	-1	-1	-7
COc1ccc(CNCCC(c2ccc(F)cc2)c2ccc(OC)cc2)cc1 (stereo unspecified)	-8	0	-76	28	47*
CC(=O)Nc1ccc(N/C(N)=N/c2nc(C)cc(C)n2)cc1	-5	-13	7	-2	-5
Cc1ccc(-c2nnc(Nc3ccc(O)cc3)c3ccccc23)cc1S(=O)(=O)NCCO	x	x	6	-23	-4
CCOC(=O)Cc1csc(NC(=O)CSc2nc3sc(C(=O)O)c(C)c3c(=O)[nH]2)n1	-1	-14	-4	-5	-8
C#CCOCCOCCOCCNc1nc(N2CCN(C(=O)CCCCCCCCCCNC(=O)[C@@H](CCSC)n3cc(CCO)nn3)CC2)nc(N2CCN(C(=O)CCCCCCCCCCNC(=O)[C@H](CCC(=O)O)n3cc(CCCCCN)nn3)CC2)n1	6	-12	x	x	x
C#CCOCCOCCOCCNc1nc(N2CCN(C(=O)[C@H]([C@@H](C)CC)n3cc([C@@H](N)CC(C)C)nn3)CC2)nc(N2CCN(C(=O)[C@H](CCCCN)n3cc([C@@H](N)CO)nn3)CC2)n1	6	-17	-57	38*	-10
CCn1c(CSc2nnc(-c3cccnc3)n2-c2ccccc2C)nc2cc(C(=O)O)ccc21	124*	+	-3	-53	-20
c1ccc(C(c2nnnn2Cc2cccs2)N2CCN(C3CCCC3)CC2)cc1 (stereo unspecified)	9	4	-13	8	-1
COc1cc2c(cc1OC)C(c1cccs1)N(C(=O)C(C)C)CC2 (stereo unspecified)	-12	-14	-1	-29	18*
Cc1ccc(-n2nnnc2SCC(=O)c2cc(C)n(CC3CCCO3)c2C)cc1 (stereo unspecified)	101*	-7	x	x	x
CCOc1ccc(-n2c(SCc3nc(-c4cccs4)no3)nnc2-c2ccncc2)cc1	14	8	-14	-41	18*
SMILES	EBNA-1 inh	ZTA counter	HCV NS3 hel inh	FID counter	GPR7 antag
Cc1ccc(S(=O)(=O)O/N=C2\CCCc3ccccc32)cc1	10	18	2	1	4
Cc1ccccc1N=C/C=C1/C=C(c2ccccc2)OC(C)(C)O1	-9	-20	9	0	-4
Cc1ccc(CN2C(=O)CSc3ccc(C(=O)NCCN4CCOCC4)cc32)cc1	-8	7	-24	43*	15
COc1ccc(C(=O)N/C(=C/c2cccc3ccccc23)C(=O)NCCc2c[nH]c3ccccc23)cc1OC	113*	16	-2	-24	-6
CN(C)CCCNc1cc(-c2ccccc2)nc2cc(-c3cccc(F)c3)nn12	-5	0	-31	40*	19
Cc1ccc(S(=O)(=O)N(C)c2ccc(N)cc2)cc1	-5	1	-2	-3	0
COc1ccc(OC)c(CNS(=O)(=O)c2cn(C)cn2)c1	-8	3	7	-2	-5
O=C(Cn1nnc(-c2ccccc2)n1)NCc1ccco1	-3	3	4	3	-3
CCC(C)NCCCOc1ccc(Cl)cc1C(C)(C)C (stereo unspecified)	0	-12	-25	11	-2
CSc1ccc(NC(=O)N2CCC(C(=O)c3ccc(F)cc3)CC2)cc1	-8	-8	-2	-22	7
CCOc1ccc(NCc2cccn2-c2nnc(N3CCC(C(=O)NCCCN4CC(C)CC(C)C4)CC3)s2)cc1 (stereo unspecified)	1	4	-97	38*	-4
COc1ccccc1C(=O)NC(=O)COC(=O)c1ncc(Cl)c(Cl)c1Cl	-7	-7	x	x	x
Cc1cccc(N(CC(=O)N2CCc3ccccc3C2)S(C)(=O)=O)c1C	-6	-4	-11	-30	-3
CC(Sc1nnc(-c2cccnc2)o1)C(=O)NC1CCCCC1 (stereo unspecified)	x	-1	x	x	x

Screening data deposited in PubChem by The Scripps Research Institute Molecular Screening Center.
